From ChEMBL document CHEMBL5724801, “EUbOPEN Chemogenomics Library - Multiplex” (2024)
Several values for one entry are separate records, joined by “and”; a condition that tells them apart may be missing. Equal values may be shown once.

System: Fibroblast
Test: Multiplex assay against human fibroblast
Assay type: toxicity, cell-based
Outline: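 Phenotypes for tubulin, mitochondrial mass and membrane permeability are expressed as per cents of healthy-nucleus cells. Cells were stained live at seeding with Hoechst33342, BioTracker Green Microtubule Cytoskeleton Dye, MitoTracker Red and Annexin V Alexa Fluor 680, then imaged after compound addition on a CQ1 microscope at 37°C and 5% CO2. Machine-learning gating in CellPathfinder separated Hoechst high-intensity objects from normal cells, divided normal cells by nuclear state (healthy, pyknosed, fragmented) and divided pyknosed cells into mitotic or apoptotic.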

[1] = 12 h, 1 µM, compound concentration 1 uM
[2] = 12 h, 10 µM, compound concentration 10 uM
[3] = 24 h, 1 µM, compound concentration 1 uM
[4] = 24 h, 10 µM, compound concentration 10 uM
[5] = 48 h, 1 µM, compound concentration 1 uM
[6] = 48 h, 10 µM, compound concentration 10 uM

COc1cc(C(=O)N2CC[C@@H](O)[C@@H](N)C2)cc2nc(-c3cc4ccccc4n3CC3CC3)n(C)c12.Cl
Population Apoptotic (%) [1]: 21% and 48% | Population Fragmented Nuclei (%) [1]: 25% and 24% | Population Healthy Nuclei (%) [1]: 62% and 44% | Population Hoechst High Intensity Objects (%) [1]: 2% and 3% | Population Membrane Permeable-Phenotype (%) [1]: 0% and 10% | Population Mitochondria Different-Phenotype (%) [1]: 4% and 14% | Population Mitotic Cells (%) [1]: 78% and 51% | Population Normal (%) [1]: 97% and 96% | Population Pyknosed Nuclei (%) [1]: 12% and 31% | Population Tubulin-Different-Phenotype (%) [1]: 55% and 69% | Total Cell Count [1]: 160 and 130 | Population Apoptotic (%) [2]: 60% and 48% | Population Fragmented Nuclei (%) [2]: 22% and 30% | Population Healthy Nuclei (%) [2]: 57% and 44% | Population Hoechst High Intensity Objects (%) [2]: 6% and 10% | Population Membrane Permeable-Phenotype (%) [2]: 0% and 2% | Population Mitochondria Different-Phenotype (%) [2]: 34% and 25% | Population Mitotic Cells (%) [2]: 40% and 51% | Population Normal (%) [2]: 93% and 89% | Population Pyknosed Nuclei (%) [2]: 19% and 25% | Population Tubulin-Different-Phenotype (%) [2]: 97% and 92% | Total Cell Count [2]: 271 and 179 | Population Apoptotic (%) [3]: 55% and 60% | Population Fragmented Nuclei (%) [3]: 24% and 31% | Population Healthy Nuclei (%) [3]: 62% and 36% | Population Hoechst High Intensity Objects (%) [3]: 3% and 4% | Population Membrane Permeable-Phenotype (%) [3]: 0% and 4% | Population Mitotic Cells (%) [3]: 45% and 39% | Population Normal (%) [3]: 96% and 95% | Population Pyknosed Nuclei (%) [3]: 13% and 31% | Population Tubulin-Different-Phenotype (%) [3]: 51% and 79% | Total Cell Count [3]: 158 and 125 | Population Apoptotic (%) [4]: 73% and 62% | Population Fragmented Nuclei (%) [4]: 15% and 27% | Population Healthy Nuclei (%) [4]: 68% and 54% | Population Hoechst High Intensity Objects (%) [4]: 7% and 5% | Population Membrane Permeable-Phenotype (%) [4]: 0% and 3% | Population Mitochondria Different-Phenotype (%) [4]: 55% and 41% | Population Mitotic Cells (%) [4]: 26% and 37% | Population Normal (%) [4]: 92% and 94% | Population Pyknosed Nuclei (%) [4]: 16% and 17% | Population Tubulin-Different-Phenotype (%) [4]: 94% and 92% | Total Cell Count [4]: 274 and 174 | Population Apoptotic (%) [5]: 80% and 64% | Population Fragmented Nuclei (%) [5]: 22% and 38% | Population Healthy Nuclei (%) [5]: 67% and 41% | Population Hoechst High Intensity Objects (%) [5]: 6% and 1% | Population Membrane Permeable-Phenotype (%) [5]: 0% and 3% | Population Mitochondria Different-Phenotype (%) [5]: 8% and 16% | Population Mitotic Cells (%) [5]: 20% and 35% | Population Normal (%) [5]: 93% and 98% | Population Pyknosed Nuclei (%) [5]: 10% and 20% | Population Tubulin-Different-Phenotype (%) [5]: 44% and 80% | Total Cell Count [5]: 161 and 153 | Population Apoptotic (%) [6]: 86% | Population Fragmented Nuclei (%) [6]: 20% and 32% | Population Healthy Nuclei (%) [6]: 64% and 55% | Population Hoechst High Intensity Objects (%) [6]: 8% and 4% | Population Membrane Permeable-Phenotype (%) [6]: 0% | Population Mitochondria Different-Phenotype (%) [6]: 62% and 36% | Population Mitotic Cells (%) [6]: 13% | Population Normal (%) [6]: 91% and 95% | Population Pyknosed Nuclei (%) [6]: 15% and 11% | Population Tubulin-Different-Phenotype (%) [6]: 94% | Total Cell Count [6]: 256 and 193

CN(C)CCCc1cc(C(=O)Nc2ccc(-c3ccncc3)cc2)ccc1O.Cl.Cl
Population Apoptotic (%) [1]: 31% and 44% | Population Fragmented Nuclei (%) [1]: 15% and 22% | Population Healthy Nuclei (%) [1]: 65% and 52% | Population Hoechst High Intensity Objects (%) [1]: 4% and 2% | Population Membrane Permeable-Phenotype (%) [1]: 0% and 4% | Population Mitochondria Different-Phenotype (%) [1]: 7% and 4% | Population Mitotic Cells (%) [1]: 68% and 55% | Population Normal (%) [1]: 95% and 97% | Population Pyknosed Nuclei (%) [1]: 18% and 24% | Population Tubulin-Different-Phenotype (%) [1]: 22% and 40% | Total Cell Count [1]: 122 and 120 | Population Apoptotic (%) [2]: 68% and 48% | Population Fragmented Nuclei (%) [2]: 33% and 31% | Population Healthy Nuclei (%) [2]: 58% and 51% | Population Hoechst High Intensity Objects (%) [2]: 7% and 4% | Population Membrane Permeable-Phenotype (%) [2]: 0% and 4% | Population Mitochondria Different-Phenotype (%) [2]: 15% and 6% | Population Mitotic Cells (%) [2]: 31% and 51% | Population Normal (%) [2]: 92% and 95% | Population Pyknosed Nuclei (%) [2]: 7% and 17% | Population Tubulin-Different-Phenotype (%) [2]: 43% and 45% | Total Cell Count [2]: 305 and 236 | Population Apoptotic (%) [3]: 30% and 37% | Population Fragmented Nuclei (%) [3]: 16% and 22% | Population Healthy Nuclei (%) [3]: 66% and 50% | Population Hoechst High Intensity Objects (%) [3]: 1% and 4% | Population Membrane Permeable-Phenotype (%) [3]: 2% and 1% | Population Mitochondria Different-Phenotype (%) [3]: 3% and 7% | Population Mitotic Cells (%) [3]: 70% and 62% | Population Normal (%) [3]: 98% and 95% | Population Pyknosed Nuclei (%) [3]: 17% and 27% | Population Tubulin-Different-Phenotype (%) [3]: 25% and 45% | Total Cell Count [3]: 119 and 111 | Population Apoptotic (%) [4]: 47% and 42% | Population Fragmented Nuclei (%) [4]: 30% and 31% | Population Healthy Nuclei (%) [4]: 63% and 53% | Population Hoechst High Intensity Objects (%) [4]: 6% and 4% | Population Membrane Permeable-Phenotype (%) [4]: 0% and 5% | Population Mitochondria Different-Phenotype (%) [4]: 11% and 5% | Population Mitotic Cells (%) [4]: 52% and 57% | Population Normal (%) [4]: 93% and 95% | Population Pyknosed Nuclei (%) [4]: 5% and 14% | Population Tubulin-Different-Phenotype (%) [4]: 40% and 42% | Total Cell Count [4]: 339 and 242 | Population Apoptotic (%) [5]: 62% and 50% | Population Fragmented Nuclei (%) [5]: 28% and 23% | Population Healthy Nuclei (%) [5]: 59% and 54% | Population Hoechst High Intensity Objects (%) [5]: 0% and 8% | Population Membrane Permeable-Phenotype (%) [5]: 0% and 1% | Population Mitochondria Different-Phenotype (%) [5]: 1% and 5% | Population Mitotic Cells (%) [5]: 37% and 50% | Population Normal (%) [5]: 99% and 91% | Population Pyknosed Nuclei (%) [5]: 12% and 21% | Population Tubulin-Different-Phenotype (%) [5]: 29% and 46% | Total Cell Count [5]: 126 and 111 | Population Apoptotic (%) [6]: 56% and 51% | Population Fragmented Nuclei (%) [6]: 28% and 35% | Population Healthy Nuclei (%) [6]: 60% and 53% | Population Hoechst High Intensity Objects (%) [6]: 11% and 2% | Population Membrane Permeable-Phenotype (%) [6]: 0% and 3% | Population Mitochondria Different-Phenotype (%) [6]: 8% and 2% | Population Mitotic Cells (%) [6]: 43% and 48% | Population Normal (%) [6]: 88% and 97% | Population Pyknosed Nuclei (%) [6]: 11% and 10% | Population Tubulin-Different-Phenotype (%) [6]: 48% and 39% | Total Cell Count [6]: 321 and 261
